Assay results reported in ChEMBL document CHEMBL4359823, “Switching on the activity of 1,5-diaryl-pyrrole derivatives against drug-resistant ESKAPE bacteria: Structure-activity relationships and mode of action studies” (Eur J Med Chem, 2019).
Converted amounts (≈) assume the structure as drawn.

Tests used:
Assay type in all cases: functional
[1] = tested on: Enterococcus faecalis; experiment: Antibacterial activity against vancomycin sensitive Enterococcus faecalis NCTC775 measured after overnight incubation by microbroth dilution method
In short: (§1)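 Microbroth dilution: DMSO stocks diluted in water, 2-fold series. Overnight TSB cultures back-diluted to OD 0.01 and mixed 1:1 with compound. Incubated overnight at 37 °C; MIC taken as lowest concentration without visible growth (<0.1 OD600). Run in duplicate; matching DMSO levels checked for effect on growth.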

[2] = tested on: Staphylococcus aureus; experiment: Antibacterial activity against methicillin-resistant Staphylococcus aureus MRSA252 measured after overnight incubation by microbroth dilution method; in short: as §1
[3] = tested on: Staphylococcus aureus; experiment: Antibacterial activity against methicillin-sensitive Staphylococcus aureus ATCC 9144 measured after overnight incubation by microbroth dilution method; in short: as §1
[4] = tested on: Enterococcus faecalis; experiment: Antibacterial activity against vancomycin resistant Enterococcus faecalis NCTC12201 measured after overnight incubation by microbroth dilution method; in short: as §1
[5] = tested on: Staphylococcus aureus; experiment: Antibacterial activity against methicillin-resistant Staphylococcus aureus EMRSA15 measured after overnight incubation by microbroth dilution method; in short: as §1
[6] = tested on: Enterococcus faecalis; experiment: Antibacterial activity against vancomycin resistant Enterococcus faecalis NCTC12204 measured after overnight incubation by microbroth dilution method; in short: as §1
[7] = tested on: Pseudomonas aeruginosa; experiment: Antibacterial activity against Pseudomonas aeruginosa PAO1 measured after overnight incubation by microbroth dilution method
In short: (§2)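 Microbroth dilution MIC. Compound DMSO stocks were diluted in water as a 2-fold series. Overnight TSB cultures were back-diluted to OD 0.01 and mixed 1:1 with compound. Plates were incubated overnight at 37 °C. MIC was the lowest concentration without visible growth (<0.1 OD600), run in duplicate.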

[8] = tested on: Acinetobacter baumannii; experiment: Antibacterial activity against Acinetobacter baumannii AYE measured after overnight incubation by microbroth dilution method; in short: as §2
[9] = tested on: Acinetobacter baumannii; experiment: Antibacterial activity against Acinetobacter baumannii ATCC 17978 measured after overnight incubation by microbroth dilution method; in short: as §2
[10] = tested on: Escherichia coli; experiment: Antibacterial activity against Escherichia coli NCTC12923 measured after overnight incubation by microbroth dilution method; in short: as §2
[11] = tested on: Pseudomonas aeruginosa; experiment: Antibacterial activity against Pseudomonas aeruginosa NCTC13437 measured after overnight incubation by microbroth dilution method; in short: as §2
[12] = tested on: Klebsiella pneumoniae; experiment: Antibacterial activity against Klebsiella pneumoniae M6 measured after overnight incubation by microbroth dilution method; in short: as §2
[13] = tested on: Klebsiella pneumoniae; experiment: Antibacterial activity against Klebsiella pneumoniae NCTC13368 measured after overnight incubation by microbroth dilution method; in short: as §2
[14] = tested on: Staphylococcus aureus; experiment: Antibacterial activity against methicillin resistant Staphylococcus aureus NCTC13277 measured after overnight incubation by microbroth dilution method; in short: as §1
[15] = tested on: Staphylococcus aureus; experiment: Antibacterial activity against methicillin resistant Staphylococcus aureus NCTC13616 measured after overnight incubation by microbroth dilution method; in short: as §1
[16] = tested on: Staphylococcus aureus; experiment: Antibacterial activity against methicillin sensitive Staphylococcus aureus NCTC 6571 measured after overnight incubation by microbroth dilution method; in short: as §1

SMILES	MIC [1] [µg/mL]	MIC [2] [µg/mL]	MIC [3] [µg/mL]	MIC [4] [µg/mL]	MIC [5] [µg/mL]	MIC [6] [µg/mL]	MIC [7] [µg/mL]	MIC [8] [µg/mL]	MIC [9] [µg/mL]	MIC [10] [µg/mL]	MIC [11] [µg/mL]	MIC [12] [µg/mL]	MIC [13] [µg/mL]	MIC [14] [µg/mL]	MIC [15] [µg/mL]	MIC [16] [µg/mL]
Cc1ccc(CNCc2cc(C)n(-c3ccc(Cl)cc3)c2C)cc1	64 (≈ 189 µM)	64 (≈ 189 µM)	64 (≈ 189 µM)	64 (≈ 189 µM)	64 (≈ 189 µM)	32 (≈ 94.4 µM)	–	–	–	–	–	–	–	–	–	–
Cc1cc(CN2CCN(C3CCCCC3)CC2)c(C)n1-c1ccc(Cl)cc1	128 (≈ 332 µM)	> 128	128 (≈ 332 µM)	128 (≈ 332 µM)	> 128	128 (≈ 332 µM)	–	–	–	–	–	–	–	–	–	–
Cc1cc(CN2CCN(C3CC4CCC3C4)CC2)c(C)n1-c1ccc(Cl)cc1 (stereo unspecified)	64 (≈ 161 µM)	64 (≈ 161 µM)	64 (≈ 161 µM)	32 (≈ 80.4 µM)	64 (≈ 161 µM)	32 (≈ 80.4 µM)	–	–	–	–	–	–	–	–	–	–
Cc1cc(CNOCc2ccccc2)c(C)n1-c1ccc(F)cc1	> 64	> 64	> 64	> 64	> 64	> 64	–	–	–	–	–	–	–	–	–	–
Cc1cc(CN2CCN(C3C4CC5CC(C4)CC3C5)CC2)c(C)n1-c1ccccc1F (stereo unspecified)	32 (≈ 75.9 µM)	32 (≈ 75.9 µM)	32 (≈ 75.9 µM)	32 (≈ 75.9 µM)	32 (≈ 75.9 µM)	32 (≈ 75.9 µM)	–	–	–	–	–	–	–	–	–	–
Cc1cccc(-n2c(C)cc(CN3CCN(C4C5CC6CC(C5)CC4C6)CC3)c2C)c1 (stereo unspecified)	64 (≈ 153 µM)	64 (≈ 153 µM)	64 (≈ 153 µM)	64 (≈ 153 µM)	64 (≈ 153 µM)	64 (≈ 153 µM)	–	–	–	–	–	–	–	–	–	–
Cc1c(CNC2CCCCCC2)cc(-c2ccc(Cl)cc2)n1-c1ccc(Cl)cc1	4 (≈ 9.36 µM)	–	–	2 (≈ 4.68 µM)	–	2 (≈ 4.68 µM)	128 (≈ 299 µM)	128 (≈ 299 µM)	64 (≈ 150 µM)	> 128	128 (≈ 299 µM)	> 128	> 128	4 (≈ 9.36 µM)	4 (≈ 9.36 µM)	4 (≈ 9.36 µM)
Cc1c(CNC2CCCCC2)cc(-c2ccc(Cl)cc2)n1-c1ccc(Cl)cc1Cl	4 (≈ 8.93 µM)	–	–	4 (≈ 8.93 µM)	–	2 (≈ 4.47 µM)	> 128	> 128	128 (≈ 286 µM)	> 128	> 128	> 128	> 128	4 (≈ 8.93 µM)	4 (≈ 8.93 µM)	4 (≈ 8.93 µM)
Cc1cc(CN2CCN(C3C4CC5CC(C4)CC3C5)CC2)c(C)n1-c1ccc(Cl)cc1 (stereo unspecified)	16 (≈ 36.5 µM)	32 (≈ 73 µM)	16 (≈ 36.5 µM)	16 (≈ 36.5 µM)	32 (≈ 73 µM)	16 (≈ 36.5 µM)	–	–	–	–	–	–	–	–	–	–
Cc1cc(CNC2C3CC4CC(C3)CC2C4)c(C)n1-c1ccc(Cl)cc1 (stereo unspecified)	128 (≈ 347 µM)	128 (≈ 347 µM)	128 (≈ 347 µM)	128 (≈ 347 µM)	> 128	64 (≈ 173 µM)	–	–	–	–	–	–	–	–	–	–
Cc1c(CNC2CCCCC2)cc(-c2ccc(C(C)(C)C)cc2)n1-c1ccc(Cl)cc1	4 (≈ 9.19 µM)	–	–	2 (≈ 4.6 µM)	–	2 (≈ 4.6 µM)	> 128	> 128	> 128	> 128	> 128	> 128	> 128	4 (≈ 9.19 µM)	4 (≈ 9.19 µM)	4 (≈ 9.19 µM)
Cc1cc(CNCc2ccccc2)c(C)n1-c1ccc(F)cc1	64 (≈ 208 µM)	64 (≈ 208 µM)	> 128	64 (≈ 208 µM)	> 128	32 (≈ 104 µM)	–	–	–	–	–	–	–	–	–	–
Cc1cc(CNCCc2ccccc2)c(C)n1-c1ccc(Cl)cc1	32 (≈ 94.4 µM)	32 (≈ 94.4 µM)	32 (≈ 94.4 µM)	16 (≈ 47.2 µM)	32 (≈ 94.4 µM)	8 (≈ 23.6 µM)	–	–	–	–	–	–	–	–	–	–
Cc1c(CNC2C3CC4CC(C3)CC2C4)cc(-c2ccc(Cl)cc2)n1-c1ccc(Cl)cc1 (stereo unspecified)	4 (≈ 8.59 µM)	–	–	2 (≈ 4.3 µM)	–	2 (≈ 4.3 µM)	> 128	> 128	> 128	> 128	> 128	> 128	> 128	4 (≈ 8.59 µM)	4 (≈ 8.59 µM)	4 (≈ 8.59 µM)
Cc1cc(CN2CCN(C3C4CC5CC(C4)CC3C5)CC2)c(C)n1-c1ccc(C(C)C)cc1 (stereo unspecified)	16 (≈ 35.9 µM)	32 (≈ 71.8 µM)	32 (≈ 71.8 µM)	8 (≈ 17.9 µM)	32 (≈ 71.8 µM)	8 (≈ 17.9 µM)	–	–	–	–	–	–	–	–	–	–
Cc1c(CNC2CCCCCC2)cc(-c2ccc(Cl)cc2)n1-c1ccc(F)cc1	4 (≈ 9.73 µM)	–	–	4 (≈ 9.73 µM)	–	2 (≈ 4.87 µM)	> 128	128 (≈ 311 µM)	> 128	128 (≈ 311 µM)	> 128	> 128	> 128	4 (≈ 9.73 µM)	8 (≈ 19.5 µM)	4 (≈ 9.73 µM)
Cc1ccc(C)c(-n2c(-c3ccc(Cl)cc3)cc(CNC3CCCCC3)c2C)c1	4 (≈ 9.83 µM)	–	–	4 (≈ 9.83 µM)	–	2 (≈ 4.91 µM)	> 128	> 128	64 (≈ 157 µM)	> 128	> 128	> 128	> 128	8 (≈ 19.7 µM)	4 (≈ 9.83 µM)	4 (≈ 9.83 µM)
Cc1cc(CNCc2ccc(Cl)cc2)c(C)n1-c1ccc(Cl)cc1	32 (≈ 89.1 µM)	32 (≈ 89.1 µM)	32 (≈ 89.1 µM)	16 (≈ 44.5 µM)	32 (≈ 89.1 µM)	8 (≈ 22.3 µM)	–	–	–	–	–	–	–	–	–	–
Cc1c(CNC(C)c2ccccc2)cc(-c2ccc(Cl)cc2)n1-c1ccc(Cl)cc1 (stereo unspecified)	2 to 4 (≈ 4.59 to 9.19 µM)	–	–	2 to 4 (≈ 4.59 to 9.19 µM)	–	2 (≈ 4.59 µM)	> 128	> 128	> 128	16 to 128 (≈ 36.7 to 294 µM)	> 128	> 128	> 128	4 (≈ 9.19 µM)	4 (≈ 9.19 µM)	4 (≈ 9.19 µM)
Cc1c(CNC2CCCCC2)cc(-c2ccc(F)cc2)n1-c1ccc(Cl)cc1	8 (≈ 20.2 µM)	–	–	4 (≈ 10.1 µM)	–	4 (≈ 10.1 µM)	> 128	128 (≈ 322 µM)	128 (≈ 322 µM)	> 128	> 128	> 128	> 128	8 (≈ 20.2 µM)	8 (≈ 20.2 µM)	8 (≈ 20.2 µM)
